Screens from PubChem BioAssay.
Only a selection was taken, and hits are over-represented in it overall.
CHOP inhibitor: inhibitors of CHOP promoter induction, primary screen, cell-based, unfolded protein response, luciferase reporter | inhibition, % at 10 µM | 220,000 compounds, 3.8% hits | AID 2732, 2010 | CHO-K1 CHOP-promoter luciferase, tunicamycin-induced, 15-18 h;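 active = compounds that reduced the stress-induced luciferase reporter signal by more than about 70% of percent inhibition, limit read from the data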
Dynein cargo inh: inhibitors of GR-EGFP nuclear translocation, primary screen, dynein cargo transport inhibitor project, imaging, high-content, 3617.4 mouse cells | test concentration mostly 20 µM; stimulated with dexamethasone, 1 µM; active compounds read low | z-score, hits read low | 220,000 compounds, 0.47% hits | AID 1381, 2008;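 active = plate z-score of nuclear minus cytoplasmic receptor signal below a set negative limit, without overly bright fluorescence or cell loss, cut at about -3.5 in these data, passing the limit was not always enough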;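 also: z-score of nuclear minus cytoplasmic ring GR-EGFP intensity difference per well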
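Buffer or medium: tet-free medium with charcoal-stripped serum / Also added: dexamethasone agonist, 1.0 µM final, for 30 min / Timing: induction 48 h, compound 1 h, agonist 30 min / Measured by: high-content fluorescence imaging after fixation / Read-out: nuclear-to-cytoplasmic GR-EGFP distribution per well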
XBP1 UPR activ: activators of adaptive XBP1 UPR arm, primary screen, cell-based, CHO-XBP1 luciferase reporter, luminescence, uHTS; IRE1-XBP1 UPR activation; percent of tunicamycin response, DMSO as zero; activation, % at 20 µM; 330,000 compounds, 0.33% hits; AID 463104, 2010;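 active = versus positive control, 20 µM dose yields 30% or more activation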
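incubation = overnight seeding at 37 °C, 6 h compound treatment at 37 °C | assay system = CHO-XBP1 cells stably carrying IRE1-XBP1-driven luciferase reporter | input = 1000 cells per well | detection = luciferase luminescence | dosing = single point, 20 µM final compound, 1% DMSO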
T cruzi repl: inhibitors of intracellular T. cruzi growth, primary screen, luminescence, NIH3T3 host cells | T. cruzi beta-gal in NIH3T3, 90 h | inhibition, % (no concentration beside the values) | 300,000 compounds, 1.4% hits | AID 1885, 2009;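 active = mean inhibition across valid replicates above about 55%, limit read from the data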;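 also: signal also drops with host cell toxicity which is not excluded here; higher percent means less beta-gal luminescence so fewer parasites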
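compound dosing = single 50 nL compound addition per well in DMSO | material = NIH/3T3 host cells with β-galactosidase reporter T. cruzi | input = 5,000 host fibroblasts per well | timing = ≥90 h infection period, 3 h prior cell attachment | read-out basis = percent inhibition of parasite-derived β-gal signal | detection = GalScreen β-gal luminescence, detergent lysis, 60 min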
CHOP UPR activ: activators of apoptotic CHOP UPR arm, primary screen, cell-based, CHO-CHOP luciferase reporter, luminescence, uHTS; activation, % at 10 µM; UPR activation; percent of tunicamycin response over DMSO baseline; 330,000 compounds, 0.34% hits;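 active = at 10 µM dose, activation of 40% or more, normalized to positive control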
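Material: CHO-CHOP cells, stable luciferase reporter of PERK-eIF2a-CHOP signalling; quantity: 500 reporter cells seeded per well; buffer or medium: F12 medium containing 10% fetal bovine serum; compound: one dose, 10 µM in 0.5% DMSO; incubation: 6 h compound treatment, 37 °C; measured by: Steady-Glo luciferase luminescence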
Lmaj promast: Leishmania major promastigote growth inhibition, primary screen; Leishmania major promastigotes, resazurin fluorescence viability; inhibition, % at 10 µM; 200,000 compounds, 9% hits; in the data active = inhibition above about 50%;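 also: promastigotes grown with compound for 44 hours at 28 °C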
XBP1 UPR conf: IRE1-XBP1 UPR arm activators, confirmation, cell-based, CHO-XBP1 luciferase reporter, luminescence, single concentration | activation, % at 20 µM | AID 485299, 2010 | shares compounds with XBP1 UPR activ | 1,000 compounds, 63% hits;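 active = reporter signal at least 30% of the positive control's activation in two or more of four replicate wells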
Of the large screens only hits and unclear results are named; the others gave an inactive call (follow-up assays come after a bar, where shown).

COc1cc(/C=C/C(=O)c2ccccc2O)cc(OC)c1OC	XBP1 UPR activ 31 | XBP1 UPR conf inactive
NS(=O)(=O)c1ccc(N/N=C/c2cn(-c3ccccc3)nc2-c2cccs2)c([N+](=O)[O-])c1	XBP1 UPR activ 57, T cruzi repl 67 | XBP1 UPR conf 62
CC(C)(C)c1cc(-c2nc(N)nc(N)n2)c(O)c(C(C)(C)C)c1	XBP1 UPR activ 58 (no result: CHOP inhibitor, Dynein cargo inh, T cruzi repl, Lmaj promast) | XBP1 UPR conf 30
Cc1cc(C(=S)N2CCOCC2)c(C)n1-c1ccc(Cl)cc1	none
FC(F)(F)c1cc(CCN2CCNC[C@@H]2Cc2ccccc2)cc(C(F)(F)F)c1	XBP1 UPR activ 37 (no result: CHOP inhibitor, Dynein cargo inh, Lmaj promast) | XBP1 UPR conf inactive
Cc1ccc(Cl)cc1N1CCN(Cc2nc3c(c(=O)[nH]c(=O)n3C)n2CCc2ccccc2)CC1	XBP1 UPR activ 46 | XBP1 UPR conf 55
CCCCC1CCC(C(=O)OC(C)C(=O)Nc2ccc(NC(C)=O)cc2)CC1 (stereo unspecified)	none (no result: CHOP inhibitor, Dynein cargo inh, Lmaj promast)
Cc1ccc(NC(=O)Cn2cc(S(=O)(=O)c3ccccc3)c(=O)c3cc(F)ccc32)cc1	none
COc1ccccc1C(=O)NC(=O)COC(=O)Cn1[nH]c(=O)c2ccccc2c1=O	none (no result: CHOP inhibitor, Dynein cargo inh, Lmaj promast)
Cc1cc(Cl)c(OCCCn2cncn2)c(Br)c1	none
Clc1ccccc1-c1ccc(/C=N/Nc2nncc(-c3ccccc3)n2)o1	XBP1 UPR activ 41 | XBP1 UPR conf inactive
O=C(Nc1ccc(-n2nncc2-c2ccco2)cc1)c1cc2ccccc2oc1=O	XBP1 UPR activ 67 (no result: T cruzi repl) | XBP1 UPR conf inactive
CC(=O)Nc1ccc(SCC(=O)c2cc(C)n(-c3ccccc3)c2C)cc1	none
COc1ccc(CCNC(=O)c2cc3c(=O)n4ccccc4nc3n(Cc3ccco3)c2=N)cc1OC	XBP1 UPR activ 43 (no result: CHOP inhibitor, Dynein cargo inh, Lmaj promast) | XBP1 UPR conf inactive
Nc1nc(-c2c(Cl)cccc2Cl)no1	none (no result: Lmaj promast)
Cc1cccc(NC(=O)CN(C)C(C)C(=O)Nc2ccc(S(=O)(=O)N3CCCC3)cc2)c1C (stereo unspecified)	none (no result: CHOP inhibitor, Dynein cargo inh, T cruzi repl, Lmaj promast)
COc1cc2c(cc1NC(=S)NC(=O)/C=C/c1ccco1)oc1ccccc12	XBP1 UPR activ 52 | XBP1 UPR conf 77
CCOC(CNC(=O)C(=O)Nc1cc2c3c(c1)CCN3C(=O)CC2)OCC	none (no result: CHOP inhibitor, Dynein cargo inh, Lmaj promast)
CCc1ccc(N2CC(C(=O)Nc3nc4ccc(S(C)(=O)=O)cc4s3)CC2=O)cc1 (stereo unspecified)	none (no result: CHOP inhibitor, Dynein cargo inh, Lmaj promast)
CN1CCC(N(C)C(=O)/C(C#N)=C/c2ccc(OC(F)F)cc2)CC1	none (no result: XBP1 UPR activ, CHOP UPR activ, Lmaj promast)
Cc1nn(Cc2ccccc2)c(C)c1NC(=O)CSc1nc(C2CC2)nc2c1cnn2-c1ccccc1	XBP1 UPR activ 202 | XBP1 UPR conf 333
O=C(NCc1ncc(C(F)(F)F)cc1Cl)Nc1ccccc1	none (no result: CHOP inhibitor, Dynein cargo inh, Lmaj promast)
CC(C)(C)c1ccc(OCCNCc2ccccc2)cc1	none (no result: CHOP inhibitor, Dynein cargo inh, Lmaj promast)
COc1cc2[nH]c3c(N4CCN(c5ccc(Cl)cc5)CC4)ncnc3c2cc1OC	XBP1 UPR activ 39 | XBP1 UPR conf 33
COc1ccc(C2NCCc3c2[nH]c2ccccc32)cc1COc1ccc(F)cc1 (stereo unspecified)	CHOP inhibitor 75, XBP1 UPR activ 32, Lmaj promast 100 | XBP1 UPR conf 39
Cc1ccc(S(=O)(=O)N2CCN(C(=O)CNC(=O)c3ccc(Br)o3)CC2)cc1	none (no result: CHOP inhibitor, Dynein cargo inh, Lmaj promast)
O=C(O)c1ccc(Cn2cc(/C=C\[N+](=O)[O-])c3ccccc32)o1	none (no result: CHOP inhibitor, Dynein cargo inh, Lmaj promast)
CN(C(=O)CCS(=O)(=O)c1ccc2c(c1)oc(=O)n2C)C1CCCCC1	none (no result: CHOP inhibitor, Dynein cargo inh, Lmaj promast)
CCN(Cc1ccccc1)c1ccc(/C=N/NC(=S)NC(C)C)cc1	none
CC1C/C(=N/Nc2nc3ccccc3[nH]2)CC(C)(C)C1 (stereo unspecified)	XBP1 UPR activ 34, Lmaj promast 85 | XBP1 UPR conf 31
COCCCn1c(=NC(=O)c2ccccc2)c(C#N)cc2c(=O)n3cccc(C)c3nc21	XBP1 UPR activ 43 (no result: Lmaj promast) | XBP1 UPR conf inactive
Cc1cc(SCC(=O)c2ccc(O)c(O)c2)n2nc(C)c(-c3ccccc3)c2n1	XBP1 UPR activ 101 (no result: Lmaj promast) | XBP1 UPR conf 58
Cc1ccc(NC(=O)c2cccc(S(=O)(=O)N3CCN(c4ccccc4)CC3)c2)nc1	none (no result: CHOP inhibitor, Dynein cargo inh, Lmaj promast)
COCc1cc(C)nc(SCC(=O)c2ccc(O)c(O)c2)c1C#N	XBP1 UPR activ 41 | XBP1 UPR conf 43
CCOC(=O)c1cnc(-c2ccccc2O)nc1Cl	none
Cc1cc(C)cc(NCc2cc(=O)oc3cc(C)c(O)cc23)c1	none (no result: CHOP inhibitor, Dynein cargo inh, Lmaj promast)
CC(CN1CCCCC1)OC(=O)c1ccc(Cl)cc1 (stereo unspecified)	XBP1 UPR activ 35 | XBP1 UPR conf inactive
N#CCSc1nc2c(cc1C#N)CCCC2	none
NS(=O)(=O)c1ccc(N/N=C/c2cn(-c3ccccc3)nc2-c2cccs2)cc1	none
CCC(C)(C)n1nnnc1C(c1ccc(O)c(OC)c1)N1CCN(c2nc3ccccc3s2)CC1 (stereo unspecified)	none (no result: T cruzi repl)
COc1ccc2[nH]c3c(c2c1)CCN1C(=O)C(CC(=O)NC/C=C(\C)CCC=C(C)C)C[C@H](C(=O)N(C(C)C)C(C)C)[C@@]31C (stereo partly specified)	XBP1 UPR activ 33 (no result: CHOP inhibitor, Dynein cargo inh, T cruzi repl, Lmaj promast) | XBP1 UPR conf 46
CCOC(=O)c1ncccc1NC(=O)CC(=O)Nc1cccnc1C(=O)OCC	none (no result: CHOP inhibitor, Dynein cargo inh, Lmaj promast)
